# From PubChem
# HCT116 bCat-KO = beta-catenin-lacking colon tumor cell growth suppression | HCT116 beta-catenin knockout viability, CellTiter-Glo, 60 h; stronger effect = lower value | viability, % at 10 µM | 140,000 tested, 1.5% active | AID 818;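 active = viability at or under a set limit, the compound median less 4 SD, cut at about 6% in these data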;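 note: 0% = Hyamine 1622 control at 20 µM and 100% = untreated cell control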
# HCT116 PTEN-null = PTEN-deleted cell growth suppression | HCT116 PTEN-null viability, CellTiter-Glo, 60 h; stronger effect = lower value | viability, % at 10 µM | 140,000 tested, 1.2% active | AID 827;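 active = viability at or below a set limit, 4 SD under the median of all tested compounds, cut at about 3.7% in these data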;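 note: PTEN knockout HCT116 line with beta catenin targeted HCT116 as companion control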
# L major viab = Leishmania major promastigote growth inhibition; inhibition, % at 10 µM; Leishmania major promastigotes, resazurin fluorescence viability; AID 1063; 200,000 tested, 9% active; in the data active = inhibition above about 50%;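 note: promastigotes grown with compound for 44 hours at 28 °C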
# Dynein transport = blocks dynein driven cargo transport along microtubules | 220,000 tested, 0.47% active | z-score, hits read low | AID 1381 | 3617.4 mouse cells, GR-EGFP nuclear translocation imaging; test concentration mostly 20 µM; stimulated with dexamethasone, 1 µM; stronger effect = lower value;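 active = plate z-score of nuclear minus cytoplasmic receptor signal below a set negative limit, without overly bright fluorescence or cell loss, cut at about -3.5 in these data, passing the limit was not always enough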;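 note: z-score of nuclear minus cytoplasmic ring GR-EGFP intensity difference per well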
#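 medium = tetracycline-free induction medium containing charcoal-stripped FBS | probe or stimulus = dexamethasone, 1.0 µM final | timing = 48 h induction, then 1 h compound, then 30 min agonist, 37 °C | detection = automated 10x imaging of fixed Hoechst-stained cells | read-out basis = nuclear versus cytoplasmic GR-EGFP signal, averaged per well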
# Autophagy HCS = alters autophagy in cells; MEF GFP-LC3 puncta imaging; test concentration mostly 10 µM; calls only at 10 µM (by protocol); 190,000 tested, 0.98% active; AID 463193;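 active = percentage of spot-positive cells more than 3 SD above its plate mean, without a fluorescence outlier flag or 80% toxicity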;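 note: spot-positive cell cutoff set from DMSO-treated cells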
# An asterisk follows results filed as active; i = inactive; . = no result given; + = active, no number. Most compounds without a hit are left out; they make up all but 9.2% or so of the library.
SMILES,HCT116 bCat-KO,HCT116 PTEN-null,L major viab,Dynein transport,Autophagy HCS
CCOc1ccccc1N(C(=O)c1snc(C(N)=O)c1N)C(C(=O)NC1CCCC1)c1ccco1 (stereo not given),80.4,77.3,75.6*,-0.751,i
COc1ccc(C(=O)CSc2nnc(CNc3ccc(C)cc3C)n2Cc2ccco2)cc1,47.3,56.6,41.9,-0.944,i
Cc1cc(C(=O)CSc2cccc[n+]2[O-])c(C)n1-c1ccc(OC(F)F)cc1,.,.,.,-0.354,.
Cc1cc(/C=N/n2c(COc3ccccc3)nc3ccccc3c2=O)c(O)c([N+](=O)[O-])c1,33.1,32.0,-0.8,0.282,i
Cc1ccc(/C=C/C(=O)c2ccccc2)cc1,0.9*,0.4*,18.3,1.59,i
Cc1cc2nnc(SCC(=O)NCc3cccs3)n2c2ccccc12,31.0,30.2,-1.5,1.98,+
CN(c1ccccc1)S(=O)(=O)c1cccc(NC(=O)CC(C)(C)C)c1,64.2,54.2,96.5*,-0.169,i
O=C(Cc1ccccc1)N/N=C/c1cc(Br)cc(Cl)c1O,.,.,82.4*,-0.828,i
COc1ccc(CN2CCC(CO)(Cc3ccccc3)CC2)cc1Cn1cccn1,.,.,5.9,-0.201,i
CCc1c(O)nc2sc3ccccc3n2c1=O,91.1,89.4,-4.5,-0.257,i
O=S(=O)(c1ccc(Cl)cc1)N1CCN(C2CCCCCC2)CC1,85.3,84.6,89.7*,-0.517,i
COc1ccc(C2=CC(=O)OC3(CCCC3)O2)cc1,91.2,106.1,-1.6,2.42,i
COc1ccccc1NC(=O)Nc1nnc(CC(=O)Nc2cccc(C)c2)s1,.,.,.,3.01,.
CCN1CCS/C1=C/C=C/C1=[N+](CC)CCS1,9.9,11.7,100.2*,-0.361,i
O=C(COC(=O)Cc1ccc(Cl)cc1Cl)Nc1ccc(OC(F)F)cc1,101.1,94.8,69.7*,0.624,i
O=S(=O)(c1ccc(S(=O)(=O)N2CCN(Cc3ccccc3)CC2)cc1)N1CCOCC1,90.4,99.8,-1.5,1.52,i
Cc1nnc(SCC(=O)NC2CC2)n1CC1CCCO1 (stereo not given),.,.,1.7,0.373,i
CCOC(=O)C1=C(CSc2nc3ccccc3s2)NC(=O)NC1c1ccc(OC)cc1 (stereo not given),5.7*,21.4,61.9*,0.199,i
O=C(CCNc1n[nH]c(=O)[nH]c1=O)N/N=C/c1ccc(C(F)(F)F)cc1,.,.,-6.0,-0.614,i
Cc1nc(N)sc1C(=O)N/N=C/c1ccccc1[N+](=O)[O-],.,.,91.8*,4.42,i
O=C(NC(=S)Nc1nc2c(s1)CCCC2)c1ccc(C(=O)c2ccccc2)cc1,72.5,67.3,75.8*,-0.742,i
O=C(NCc1cccnc1)c1ccc(COc2ccccc2Br)o1,78.2,63.2,5.7,1.55,i
COCCN1C(=O)C(=O)/C(=C(/O)c2ccc(S(=O)(=O)N3CCOCC3)cc2)C1c1ccc(C(C)C)cc1 (stereo not given),96.3,97.4,-8.8,0.992,i
COc1ccc(/C=N/NC(=O)c2ccc(CSc3nc(C)cc(C)n3)cc2)cc1O,80.0,83.6,-8.0,-0.383,i
Cc1ccc(OCc2nnc(SCC(=O)Nc3cccc4ccccc34)n2-c2ccccc2)cc1,53.7,44.8,94.9*,0.619,i
SMILES,HCT116 bCat-KO,HCT116 PTEN-null,L major viab,Dynein transport,Autophagy HCS
CCCCCCOC(=O)C(C#N)c1nc2ccccc2nc1N1CCN(CC)CC1 (stereo not given),107.4,97.5,49.0,-0.84,+
Cc1cccc(Nc2nc3c(s2)CCCC3)c1,89.6,77.7,62.2*,-0.504,i
CCNC(=S)NCc1ccco1,97.4,95.1,59.3*,0.322,i
N=c1c2c(ncn1Cc1ccco1)Oc1ccc3ccccc3c1C2c1ccccc1 (stereo not given),8.5,4.7,96.3*,0.197,i
Clc1ccc(OCc2nnc(-c3ccccc3Br)o2)cc1,98.8,102.9,-8.5,0.574,i
CCOc1ccc(Br)cc1CNCCN1CCOCC1,92.3,99.4,10.9,-0.501,i
c1cncc(CNc2cccc(-c3nc4ccccc4[nH]3)c2)c1,86.6,89.5,67.4*,-0.191,i
Fc1ccc(C2=NN(c3ccccc3)C(c3ccco3)C2)cc1 (stereo not given),.,.,2.4,-0.831,i
COC(=O)c1ccc(C(=O)OC)c(NC(=O)CSc2cccc[n+]2[O-])c1,59.7,59.5,98.0*,-0.131,i
CCC(=O)Nc1ccc(Nc2ccccc2)cc1,88.3,91.9,93.3*,-1.1,i
c1ccc(CC2CCN(Cc3ccccn3)CC2)cc1,.,.,-5.6,0.0972,i
Cc1cc(C(=O)N/N=C/c2cccs2)n[nH]1,.,.,2.5,0.374,i
COc1ccc(Br)cc1CN(C)CC(=O)Nc1cccc(S(N)(=O)=O)c1,.,.,7.4,1.22,i
Cc1ccc(S(=O)(=O)CC(CN2CCOCC2)N2CCOCC2)cc1 (stereo not given),.,.,-3.7,-0.00346,i
Cc1ccnc(NS(=O)(=O)c2cccc([N+](=O)[O-])c2)c1,.,.,.,-1.25,.
Cc1cccc(Cn2c(Cc3ccccc3)nc3ccccc32)c1,74.6,73.0,92.4*,0.261,i
c1ccc(Nc2nc(N3CCCCC3)nc(N3CCCCC3)n2)cc1,81.1,86.0,25.7,-0.726,i
CCCn1c(C(=O)OC)cc2c1ccn2-c1ccc(F)cc1,70.0,68.5,99.2*,0.786,i
CCc1ccccc1NC(=O)C(CC)Sc1nc2cc3c(cc2c(=O)n1Cc1ccco1)OCO3 (stereo not given),102.4,101.1,100.3*,-0.139,i
COc1ccc2c(-c3cc4ccc(OCc5ccc(F)cc5)cc4oc3=O)cc(=O)oc2c1,54.3,56.8,52.2*,0.903,i
Cc1ccc(C)c(N2CCN(C(=O)c3ccc4nc(-c5ccco5)c(-c5ccco5)nc4c3)CC2)c1,8.4,11.6,82.3*,-1.02,i
O=C(CCl)Nc1ccccc1C(=O)Nc1ccc2c(c1)OCO2,.,.,.,0.94,.
CCN(CC)C(=O)C1CCCN(Cc2cccc(Oc3ccccc3)c2)C1 (stereo not given),.,.,.,0.824,.
O=C1CCCC(=O)N1c1ccc(N2CCN(c3ccccc3)CC2)c([N+](=O)[O-])c1,104.5,107.0,-8.5,-0.789,i
COc1ccc(CNC2CCCc3ccccc32)cc1OC (stereo not given),79.3,94.7,13.2,0.116,i
